As usually defined, the ILS is the gain in survival time of treated over control animals, in per cent. Higher therefore signals much gain in survival.

Drawing on ChEMBL document CHEMBL1122132, “Synthesis, 470-MHz 1H NMR spectra, and activity of delactonized derivatives of the anticancer drug etoposide” (1982), this text covers ILS and viability for 3 molecules.

Common to all, as to assay type: functional
Experiment [1] relates to Mus musculus. Nature of the experiment: Percent increase in life span of mouse leukemia L1210 system at a dose of 60 mg/kg.
The test system of experiment [2] is Mus musculus. Put plainly: Percent increase in life span of mouse leukemia L1210 system at a dose of 45 mg/kg.
The subject of experiment [3] is Mus musculus. Put plainly: Percent increase in life span of mouse leukemia L1210 system at a dose of 30 mg/kg.
Experiment [4] deals with L1210. Nature of the experiment: In vitro cytotoxic activity tested in mouse leukemia L1210 cells at a dose of 50.0 ug/mL. The following applies: read-out: Survival. Summed up: (§1)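 Continuous mouse L1210 leukemia cell line exposed to 0.5, 5.0 or 50.0 μg/mL in a soft agar clonogenic assay. Colony survival is expressed as % of untreated control, with control set at 100.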

In experiment [5] the test system is L1210. Nature of the experiment: In vitro cytotoxic activity tested in mouse leukemia L1210 cells at a dose of 5.0 ug/mL. The following applies: read-out: Survival. Put shortly: as §1
Experiment [6] deals with L1210. Nature of the experiment: In vitro cytotoxic activity tested in mouse leukemia L1210 cells at a dose of 0.5 ug/mL. The following applies: read-out: Survival. Summed up:
as §1

In experiment [1], `COc1cc([C@@H]2c3cc4c(cc3[C@@H](O[C@@H]3O[C@@H]5CO[C@@H](C)O[C@H]5[C@H](O)[C@H]3O)[C@@H](CO)[C@@H]2CO)OCO4)cc(OC)c1O` had an ILS at 60 mg/kg of 5%. The increase in life span (ILS) at 45 mg/kg in experiment [2] came out at 0%. The same molecule showed an increase in life span (ILS) at 30 mg/kg in experiment [3] of 0%. The viability at 50 µg/mL in experiment [4] was 43%. The viability at 5 µg/mL in experiment [5] was determined as 221%.
As to `COc1cc([C@@H]2c3cc4c(cc3[C@@H](O[C@@H]3O[C@@H]5CO[C@@H](C)O[C@H]5[C@H](O)[C@H]3O)[C@H]3COC[C@H]23)OCO4)cc(OC)c1O`, in experiment [1], the ILS at 60 mg/kg was 30%. For the same molecule, the increase in life span (ILS) at 45 mg/kg in experiment [2] was determined as 25%. Also, in experiment [6], the viability at 0.5 µg/mL was 165%. This molecule also had an increase in life span (ILS) at 30 mg/kg in experiment [3] of 10%. Also, in experiment [4], the viability at 50 µg/mL stood at 0%. Moreover, in experiment [5], the viability at 5 µg/mL is 0%.
Take `COc1cc([C@@H]2c3cc4c(cc3[C@@H](O[C@@H]3O[C@@H]5CO[C@@H](C)O[C@H]5[C@H](O)[C@H]3O)[C@H]3COC(=O)[C@H]23)OCO4)cc(OC)c1O` [ETOPOSIDE]: the ILS at 60 mg/kg in experiment [1] turned out to be 103%. Further, the viability at 0.5 µg/mL in experiment [6] was determined as 0%. In experiment [3], the ILS at 30 mg/kg worked out at 110%. Further, in experiment [4], the viability at 50 µg/mL amounted to 0%. The viability at 5 µg/mL in experiment [5] is 1%.
